From ChEMBL document CHEMBL4024711, “Design, synthesis and biological evaluation of novel nitric oxide-donating protoberberine derivatives as antitumor agents” (Eur J Med Chem, 2017)
The source made the active and inactive calls. The rule behind the calls is not given here.

What was measured:
[1] = system: HepG2; experiment: Cytotoxicity against human HepG2 cells after 72 hrs by MTT assay; type: functional, cell-based; conditions: HepG2, 72 h
In short: (§1)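 MTT assay. Cells were plated and grown 24 h at 37 °C, 5% CO2, then exposed to compound in medium with 0.1% DMSO for 72 h. MTT (5 mg/mL in PBS) was added for 4 h and absorbance read at 490 nm. IC50 was taken from dose-response curves; at least three independent experiments.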

[2] = Induction of NO release assessed as nitrite formation in PBS at 100 uM up to 300 mins by Griess assay
In short: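 Compound at 100 μM was incubated at 37 °C in PBS, pH 7.4, containing 2% DMSO and 5.0 mM L-cysteine, in acellular or HepG2 cell lysates, and sampled over time. Samples were mixed with Griess reagent at 37 °C for 15 min and read at 540 nm. Nitrite was quantified against a sodium nitrite standard curve, in triplicate.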

[3] = system: HepG2; experiment: Cytotoxicity against human HepG2 cells at 2 uM after 72 hrs by MTT assay; type: functional, cell-based
In short: (§2)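 HepG2 cells were pretreated for 2 h with graded concentrations of carboxy-PTIO (an NO scavenger), or left unpretreated. They were then exposed to 2 μM compound for 72 h, and growth was assessed by MTT. Mean ± SD, n=3.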

[4] = system: HepG2; experiment: Cytotoxicity against human HepG2 cells at 2 uM after 72 hrs in presence of NO scavenger PTIO by MTT assay; type: functional, cell-based; in short: as §2
[5] = system: SMMC-7721; experiment: Cytotoxicity against human SMMC7721 cells after 72 hrs by MTT assay; type: functional, cell-based; conditions: SMMC-7721, 72 h; in short: as §1
[6] = system: HCT-116; experiment: Cytotoxicity against human HCT116 cells after 72 hrs by MTT assay; type: functional, cell-based; conditions: HCT-116, 72 h; in short: as §1
[7] = system: HL-60; experiment: Cytotoxicity against human HL60 cells after 72 hrs by MTT assay; type: functional, cell-based; conditions: HL-60, 72 h; in short: as §1
[8] = system: L02; experiment: Cytotoxicity against human LO2 cells after 72 hrs by MTT assay; type: cell-based; conditions: L02, 72 h; in short: as §1
[9] = system: HepG2; experiment: Cell cycle arrest in human HepG2 cells assessed as accumulation at G1 phase at 0.5 uM after 72 hrs by propidium iodide staining based flow cytometric method (reference value: 56.77%); type: functional
In short: (§3)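 HepG2 cells were seeded and grown 24 h at 37 °C, 5% CO2. They were then exposed to 0, 0.5, 1 or 2 μM for 72 h, fixed in 70% ethanol at 4 °C for 12 h, and stained with RNase A plus propidium iodide for 30 min. DNA content was measured by flow cytometry to give the cell-cycle phase distribution.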

[10] = system: HepG2; experiment: Cell cycle arrest in human HepG2 cells assessed as accumulation at G2 phase at 0.5 uM after 72 hrs by propidium iodide staining based flow cytometric method (reference value: 17.45%); type: functional; in short: as §3
[11] = system: HepG2; experiment: Cell cycle arrest in human HepG2 cells assessed as accumulation at S phase at 0.5 uM after 72 hrs by propidium iodide staining based flow cytometric method (reference value: 25.78%); type: functional; in short: as §3
[12] = system: HepG2; experiment: Cell cycle arrest in human HepG2 cells assessed as accumulation at G1 phase at 1 uM after 72 hrs by propidium iodide staining based flow cytometric method (reference value: 56.77%); type: functional; in short: as §3
[13] = system: HepG2; experiment: Cell cycle arrest in human HepG2 cells assessed as accumulation at G2 phase at 1 uM after 72 hrs by propidium iodide staining based flow cytometric method (reference value: 17.45%); type: functional; in short: as §3
[14] = system: HepG2; experiment: Cell cycle arrest in human HepG2 cells assessed as accumulation at S phase at 1 uM after 72 hrs by propidium iodide staining based flow cytometric method (reference value: 25.78%); type: functional; in short: as §3
[15] = system: HepG2; experiment: Cell cycle arrest in human HepG2 cells assessed as accumulation at G1 phase at 2 uM after 72 hrs by propidium iodide staining based flow cytometric method (reference value: 56.77%); type: functional; in short: as §3
[16] = system: HepG2; experiment: Cell cycle arrest in human HepG2 cells assessed as accumulation at G2 phase at 2 uM after 72 hrs by propidium iodide staining based flow cytometric method (reference value: 17.45%); type: functional; in short: as §3
[17] = system: HepG2; experiment: Cell cycle arrest in human HepG2 cells assessed as accumulation at S phase at 2 uM after 72 hrs by propidium iodide staining based flow cytometric method (reference value: 25.78%); type: functional; in short: as §3
[18] = system: HepG2; experiment: Induction of apoptosis in human HepG2 cells after 72 hrs by Annexin V-APC/7-AAD staining based flow cytometric method; type: functional, cell-based
[19] = system: HepG2; experiment: Induction of apoptosis in human HepG2 cells assessed as live cells at 0.5 uM after 72 hrs by Annexin V-APC/7-AAD staining based flow cytometric method (reference value: 94.99%); type: functional
[20] = system: HepG2; experiment: Induction of apoptosis in human HepG2 cells assessed as early apoptotic cells at 0.5 uM after 72 hrs by Annexin V-APC/7-AAD staining based flow cytometric method (reference value: 2.06%); type: functional
[21] = system: HepG2; experiment: Induction of apoptosis in human HepG2 cells assessed as late apoptotic cells at 0.5 uM after 72 hrs by Annexin V-APC/7-AAD staining based flow cytometric method (reference value: 0.51%); type: functional
[22] = system: HepG2; experiment: Induction of apoptosis in human HepG2 cells assessed as necrotic cells at 0.5 uM after 72 hrs by Annexin V-APC/7-AAD staining based flow cytometric method (reference value: 2.44%); type: functional
[23] = system: HepG2; experiment: Induction of apoptosis in human HepG2 cells assessed as live cells at 1 uM after 72 hrs by Annexin V-APC/7-AAD staining based flow cytometric method (reference value: 94.99%); type: functional
[24] = system: HepG2; experiment: Induction of apoptosis in human HepG2 cells assessed as early apoptotic cells at 1 uM after 72 hrs by Annexin V-APC/7-AAD staining based flow cytometric method (reference value: 2.06%); type: functional
[25] = system: HepG2; experiment: Induction of apoptosis in human HepG2 cells assessed as late apoptotic cells at 1 uM after 72 hrs by Annexin V-APC/7-AAD staining based flow cytometric method (reference value: 0.51%); type: functional
[26] = system: HepG2; experiment: Induction of apoptosis in human HepG2 cells assessed as necrotic cells at 1 uM after 72 hrs by Annexin V-APC/7-AAD staining based flow cytometric method (reference value: 2.44%); type: functional
[27] = system: HepG2; experiment: Induction of apoptosis in human HepG2 cells assessed as live cells at 2 uM after 72 hrs by Annexin V-APC/7-AAD staining based flow cytometric method (reference value: 94.99%); type: functional
[28] = system: HepG2; experiment: Induction of apoptosis in human HepG2 cells assessed as early apoptotic cells at 2 uM after 72 hrs by Annexin V-APC/7-AAD staining based flow cytometric method (reference value: 2.06%); type: functional
[29] = system: HepG2; experiment: Induction of apoptosis in human HepG2 cells assessed as late apoptotic cells at 2 uM after 72 hrs by Annexin V-APC/7-AAD staining based flow cytometric method (reference value: 0.51%); type: functional
[30] = system: HepG2; experiment: Induction of apoptosis in human HepG2 cells assessed as necrotic cells at 2 uM after 72 hrs by Annexin V-APC/7-AAD staining based flow cytometric method (reference value: 2.44%); type: functional
[31] = system: HepG2; experiment: Disruption of mitochondrial membrane potential in human HepG2 cells assessed as intact mitochondrial membrane at 0.5 uM after 72 hrs by JC1 staining based flow cytometric method (reference value: 96.94%); type: functional
In short: (§4)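 HepG2 cells were exposed to 0, 0.5, 1 or 2 μM for 72 h, washed in PBS, and resuspended in JC-1 incubation buffer at 37 °C for 15 min. The fractions of cells with healthy or collapsed mitochondrial membrane potential were determined by flow cytometry.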

[32] = system: HepG2; experiment: Disruption of mitochondrial membrane potential in human HepG2 cells assessed as collapse of the mitochondrial membrane potential at 0.5 uM after 72 hrs by JC1 staining based flow cytometric method (reference value: 3.05%); type: functional; in short: as §4
[33] = system: HepG2; experiment: Disruption of mitochondrial membrane potential in human HepG2 cells assessed as intact mitochondrial membrane at 1 uM after 72 hrs by JC1 staining based flow cytometric method (reference value: 96.94%); type: functional; in short: as §4
[34] = system: HepG2; experiment: Disruption of mitochondrial membrane potential in human HepG2 cells assessed as collapse of the mitochondrial membrane potential at 1 uM after 72 hrs by JC1 staining based flow cytometric method (reference value: 3.05%); type: functional; in short: as §4
[35] = system: HepG2; experiment: Disruption of mitochondrial membrane potential in human HepG2 cells assessed as intact mitochondrial membrane at 2 uM after 72 hrs by JC1 staining based flow cytometric method (reference value: 96.94%); type: functional; in short: as §4
[36] = system: HepG2; experiment: Disruption of mitochondrial membrane potential in human HepG2 cells assessed as collapse of the mitochondrial membrane potential at 2 uM after 72 hrs by JC1 staining based flow cytometric method (reference value: 3.05%); type: functional; in short: as §4
[37] = system: H22; experiment: Antitumor activity against […] H22 cells xenografted in ICR mouse assessed as tumor growth inhibition at 30 mg/kg, iv administered once daily for 21 days measured post last dose relative to control; type: functional; conditions: 504 h, read-out: TGI
[38] = system: H22; experiment: Antitumor activity against […] H22 cells xenografted in ICR mouse assessed as tumor growth inhibition at 15 mg/kg, iv administered once daily for 21 days measured post last dose relative to control; type: functional; conditions: 504 h, read-out: TGI
[39] = system: H22; experiment: Antitumor activity against […] H22 cells xenografted in ICR mouse assessed as tumor weight at 30 mg/kg, iv administered once daily for 21 days measured post last dose (reference value: 4.38 +/- 0.16 g); type: functional
[40] = system: H22; experiment: Antitumor activity against […] H22 cells xenografted in ICR mouse assessed as tumor weight at 15 mg/kg, iv administered once daily for 21 days measured post last dose (reference value: 4.38 +/- 0.16 g); type: functional
[41] = system: Mus musculus; experiment: Toxicity in ICR mouse xenografted with […] cells assessed as body weight at 30 mg/kg, iv administered once daily for 21 days measured post last dose (reference value: 26 +/- 0.6 g); type: organism-based; conditions: in vivo, 504 h
[42] = system: Mus musculus; experiment: Toxicity in ICR mouse xenografted with […] cells assessed as body weight at 15 mg/kg, iv administered once daily for 21 days measured post last dose (reference value: 26 +/- 0.6 g); type: organism-based; conditions: in vivo, 504 h

Work on `COc1cc2c(cc1OC)-c1cc3ccc(OC)c(OCCCCCCCCCCCCO[N+](=O)[O-])c3c[n+]1CC2` yielded an IC50 [1] of 2.55 µM.
For `COc1cc2c(cc1OC)-c1c(Br)c3ccc(OC)c(OCCCCCCCCO[N+](=O)[O-])c3c[n+]1CC2.[Br-]`, the IC50 [1] was 1.36 µM, the Activity [2] was “Active” and the Activity [3] was “Active”. The Activity [4] was “inactive”, the IC50 [5] was 1.21 µM and the IC50 [6] was 2.29 µM. For the same compound, the IC50 [7] was 1.26 µM, the IC50 [8] was 28.9 µM and the Activity [9] was 51.14%. The Activity [10] was 23.38%, the Activity [11] was 25.49% and the Activity [12] was 47.33%. The Activity [13] was 29.57%, the Activity [14] was 23.1% and the Activity [15] was 34.32%. For the same compound, the Activity [16] was 41.45%, the Activity [17] was 24.23% and the Activity [18] was “Dose-dependent effect”. It also gave an Activity [19] of 85.1%, an Activity [20] of 11.02% and an Activity [21] of 2.39%. It also gave an Activity [22] of 1.49%, an Activity [23] of 63.61% and an Activity [24] of 22.97%. It also gave an Activity [25] of 9.11%, an Activity [26] of 4.32% and an Activity [27] of 44.44%. For the same compound, the Activity [28] was 41.13%, the Activity [29] was 10.01% and the Activity [30] was 4.43%. It also gave an Activity [31] of 87.9%, an Activity [32] of 12.1% and an Activity [33] of 74.5%. The Activity [34] was 25.5%, the Activity [35] was 59.5% and the Activity [36] was 40.5%. It also gave an inhibition in vivo at 30 mg/kg [37] of 62.5%, an inhibition in vivo at 15 mg/kg [38] of 45.9% and an Activity [39] of 1.64 g. The Activity [40] was 2.37 g, the Activity [41] was 25.2 g and the Activity [42] was 25.4 g.
Compound `COc1ccc2cc3[n+](cc2c1OCCCO[N+](=O)[O-])CCc1cc2c(cc1-3)OCO2` has an IC50 [1] of 22 µM.
